Assay results published in publication PMC5132079 (Clinical Pharmacology in Drug Development, 2016).
Entries after “also recorded” stand apart in the source; their conditions may differ. Where two headings read alike, the source gives them in different places. Values belong to the compound of their own block, whether it stands above or below them.

Key:
[1] = system: QTcF interval in healthy subjects; assay: Thorough QT study, continuous Holter monitoring, time-matched ΔΔQTcF; assay type: in vivo, human; conditions: for time of maximum effect of ΔΔQTcF: after dosing on day 2
Outline: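 3-period crossover: test compound 150 mg orally every 12 h ×3, placebo, or single 400-mg fluoroquinolone positive control; ≥21-day washouts. Continuous 12-lead 1000-Hz Holter; day −1 24-h baseline. Triplicate ECGs extracted 0.5–24 h after day-2 dose, lead II, blinded central reader; QT Fridericia-corrected; time-matched placebo-subtracted change (ΔΔQTcF) by repeated-measures ANCOVA with 90% CIs; concentration relation via linear mixed-effects model.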

[2] = Plasma cabotegravir pharmacokinetics after third dose; assay type: in vivo; conditions: human, po, 150 mg; for AUC(0-t) / Tmax: oral 150 mg every 12 hours × 3 doses; for Tmax: median (range)
Outline: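 Healthy adults took oral test compound 150 mg (5 × 30-mg tablets) every 12 h for 3 doses, fasting ≥6 h before and 4 h after the third dose. Plasma was sampled predose and 0.5–24 h after the day-2 dose. Samples were protein-precipitated and run on HPLC-MS/MS (TurboIonSpray, MRM), range 25–25 000 ng/mL. Noncompartmental analysis gave Cmax, Tmax, AUC0–12 and AUC0–24.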

healthy subjects = assay: Safety assessments; assay type: in vivo, human; conditions: for Alanine aminotransferase increased / Any adverse event / Blood creatine phosphokinase increased / Dermatitis contact / Headache / Nausea: safety population
Outline: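 Healthy adults aged 18–55 were crossed over between test compound (150 mg every 12 h ×3), placebo and a positive control, with ≥21-day washouts. Monitoring ran throughout and covered adverse events, laboratory tests, vital signs and physical examinations. Semisupine 12-lead safety ECGs were taken at 0, 3, 12 and 15 h on day 1, at 0 and 3 h on day 2, and at 24 h on day 3. Summaries were descriptive.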

[3] = Drug exposure in monkey cardiovascular study; assay type: in vivo; conditions: 1000 mg/kg in monkeys vs 150 mg every 12 hours × 3 doses in humans
[4] = Previous single-dose cabotegravir 150 mg pharmacokinetic study; assay type: in vivo, human
hERG channel = conditions: 5.28 μM [2.14 μg/mL]; HEK 293 cells; nonclinical studies; cited from earlier work
[5] = system: unrestrained male monkeys; conditions: nonclinical study, cited from earlier work
[6] = monkeys, 1000 mg/kg; nonclinical study; cited from earlier work
[7] = system: QTcF in clinical study subjects; conditions: 8 phase 1/2a studies, n = 245 subjects, cited from earlier work
[8] = cited from earlier work
HIV-1 = conditions: oral cabotegravir, early clinical studies; cited from earlier work
UGT1A1, UGT1A9 = conditions: to inactive glucuronide metabolites; cited from earlier work
[9] = system: UGT and cytochrome P450 (CYP) enzymes; conditions: in vitro; cited from earlier work
[10] = single dose 150 mg; ref unpublished data; cited from earlier work
[11] = cited from earlier work; remark: listed apart in the source
QTc in healthy subjects = conditions: randomized, placebo-controlled study of 20 healthy subjects; cited from earlier work
cardiac repolarization = conditions: prior studies; cited from earlier work
[12] = cabotegravir 150 mg every 12 hours × 3 doses
[13] = linear mixed-effects PK/pharmacodynamic model
[14] = supratherapeutic dose, 150 mg every 12 hours × 3 doses
[15] = 150 mg every 12 hours × 3 doses
[16] = single dose 150 mg, extrapolation from 30-mg data
[17] = single dose 1000 mg/kg, within the first 2 hours of dosing

AUC(0-t) ([2]; both, AUC0–12, geometric mean (CV,%) [90%CI], all subjects (n = 40)): 217 µg·h/mL
AUC(0-t) ([2]; both, AUC0–24, geometric mean (CV,%) [90%CI], all subjects (n = 40)): 386 µg·h/mL
Tmax ([2]; both, all subjects (n = 40)): ~2 h
Cmax ([2]; female): 25100 ng/mL
AUC(0-t) ([2]; female, AUC0–12, geometric mean (CV,%) [90%CI], women (n = 9)): 234 µg·h/mL
AUC(0-t) ([2]; female, AUC0–24, geometric mean (CV,%) [90%CI], women (n = 9)): 409 µg·h/mL
Tmax ([2]; female, women (n = 9)): 2 h
Cmax ([2]; male): 21900 ng/mL
AUC(0-t) ([2]; male, AUC0–12, geometric mean (CV,%) [90%CI], men (n = 31)): 213 µg·h/mL
AUC(0-t) ([2]; male, AUC0–24, geometric mean (CV,%) [90%CI], men (n = 31)): 380 µg·h/mL
Tmax ([2]; male, men (n = 31)): 2 h
geometric mean Cmax higher than after repeat 30 mg once daily ([4]; single dose 150 mg vs 30 mg once daily in HIV-infected subjects): 39%
predicted AUC0–∞ [4, 16]: 870 µg·h/mL
predicted Cmax [4, 16]: 21200 ng/mL
SMILES: C[C@H]1CO[C@@H]2Cn3cc(C(=O)NCc4ccc(F)cc4F)c(=O)c(O)c3C(=O)N12 [Cabotegravir]
time of maximum effect of ΔΔQTcF [1]: 8 h
point estimate for ΔΔQTcF at any point [1, 12]: ≤ 5 milliseconds
subjects with QTcF value > 450 milliseconds [1, 12]: not associated with any instances
subjects with changes from baseline in QTcF of >30 milliseconds [1, 12]: none of the subjects
ΔΔQTcF, mean ± SE ([1]; cabotegravir 150 mg every 12 hours × 3 doses minus placebo, 1 h): -0.37 ± 1.74 ms
ΔΔQTcF, mean ± SE ([1]; cabotegravir 150 mg every 12 hours × 3 doses minus placebo, 2 h): 0.44 ± 1.83 ms
ΔΔQTcF, mean ± SE ([1]; cabotegravir 150 mg every 12 hours × 3 doses minus placebo, 3 h): -0.62 ± 1.69 ms
ΔΔQTcF, mean ± SE ([1]; cabotegravir 150 mg every 12 hours × 3 doses minus placebo, 4 h): -0.37 ± 1.53 ms
ΔΔQTcF, mean ± SE ([1]; cabotegravir 150 mg every 12 hours × 3 doses minus placebo, 6.5 h): 0.50 ± 1.63 ms
ΔΔQTcF, mean ± SE ([1]; cabotegravir 150 mg every 12 hours × 3 doses minus placebo, 12 h): -0.34 ± 1.66 ms
ΔΔQTcF, mean ± SE ([1]; cabotegravir 150 mg every 12 hours × 3 doses minus placebo, 24 h): 1.13 ± 2.05 ms
upper limits of 2-sided 90% confidence intervals for ΔΔQTcF ([1]; cabotegravir 150 mg every 12 hours × 3 doses, all time points): < 10 milliseconds
subjects with QTcF value > 450 milliseconds ([1]; cabotegravir 150 mg every 12 hours × 3 doses, listed as cabotegravir): No subject
mean estimated intercept, ΔΔQTcF vs time-matched cabotegravir concentration [1, 13]: 1.382 milliseconds
relationship between cabotegravir plasma concentrations and ΔΔQTcF [1, 13]: no relationship; also recorded: no discernable concentration effect
effect on cardiac repolarization [1, 14]: no effect on cardiac repolarization
clinical laboratory values, vital signs, or safety ECG results (healthy subjects; [15]): No clinically significant trends
serious or grade 3 or 4 adverse events (healthy subjects; [15]): no serious or grade 3 or 4 adverse events
Alanine aminotransferase increased (healthy subjects; cabotegravir 150 mg (n = 40)): 1 (3) n (%)
Any adverse event (healthy subjects; cabotegravir 150 mg (n = 40)): 13 (33) n (%)
Blood creatine phosphokinase increased (healthy subjects; cabotegravir 150 mg (n = 40)): 0 n (%)
Dermatitis contact (healthy subjects; cabotegravir 150 mg (n = 40)): 6 (15) n (%)
Headache (healthy subjects; cabotegravir 150 mg (n = 40)): 1 (3) n (%)
Nausea (healthy subjects; cabotegravir 150 mg (n = 40)): 0 n (%)
Dermatitis contact (healthy subjects; cabotegravir 150 mg (n = 40), listed as cabotegravir): 6 n (%)
tolerability (healthy subjects; [14]): well tolerated
drug exposure (Cmax) in monkeys relative to present study [3]: 3 fold
effects on hERG channel tail current (hERG channel): no different than those observed with vehicle
ECG waveform or interval changes ([5]; single dose 1000 mg/kg): no electrocardiogram (ECG) waveform or interval changes
transient increase in heart rate [5, 17]: ~20%
transient increase in mean arterial pressure [5, 17]: ~6%
cardiovascular effects ([5]; single doses of 8 and 25 mg/kg): no effects
Cmax [6]: 67000 ng/mL
overall mean difference in QTcF change from baseline between cabotegravir and placebo ([7]; 2540 postdose ECGs): –2.9 milliseconds
subjects with QTcF ≥ 480 milliseconds or change from baseline in QTcF of >60 milliseconds [7]: no subject
dose proportionality of pharmacokinetics ([8]; 10 to 60 mg, previous work): dose‐proportional manner from 10 to 30 mg, but in a less than proportional manner from 30 to 60 mg
plasma half-life ([8]; oral cabotegravir): 40 h
dose proportionality of AUC(0–t), Cmax, Cτ, and Cmin ([8]; repeated administration for 14 days): Dose‐proportional increases
antiretroviral activity (HIV-1): potent antiretroviral activity
tolerability (HIV-1): generally well tolerated
metabolic pathway (UGT1A1, UGT1A9): metabolized via UDP‐glucuronosyltransferase (UGT) 1A1, with a secondary contribution from UGT1A9
inhibition or induction of UGT and cytochrome P450 (CYP) enzymes [9]: has not been shown to inhibit or induce
geometric mean Cmax [10]: 10400 ng/mL
geometric mean plasma AUC0–∞ [10]: 418 µg·h/mL
median time to Cmax (Tmax) [10]: 2.5 h
Cmax at steady state ([11]; clinically therapeutic dose 30 mg once daily): 7500 ng/mL
Cmax ([11]; repeat administration of 30 mg once daily in HIV-infected subjects): 7490 ng/mL

SMILES: COc1c(N2C[C@@H]3CCCN[C@@H]3C2)c(F)cc2c(=O)c(C(=O)O)cn(C3CC3)c12 [Moxifloxacin, moxifloxacin, reference compound]
time of maximum effect of ΔΔQTcF [1]: 8 h
ΔΔQTcF, mean ± SE ([1]; moxifloxacin 400 mg single dose minus placebo, 0.5 h): 5.40 ± 2.05 ms
ΔΔQTcF, mean ± SE ([1]; moxifloxacin 400 mg single dose minus placebo, 1 h): 8.75 ± 1.79 ms
ΔΔQTcF, mean ± SE ([1]; moxifloxacin 400 mg single dose minus placebo, 2 h): 11.67 ± 1.88 ms
ΔΔQTcF, mean ± SE ([1]; moxifloxacin 400 mg single dose minus placebo, 3 h): 10.49 ± 1.73 ms
ΔΔQTcF, mean ± SE ([1]; moxifloxacin 400 mg single dose minus placebo, 4 h): 11.81 ± 1.57 ms
ΔΔQTcF, mean ± SE ([1]; moxifloxacin 400 mg single dose minus placebo, 6.5 h): 10.08 ± 1.68 ms
ΔΔQTcF, mean ± SE ([1]; moxifloxacin 400 mg single dose minus placebo, 8 h (maximum observed)): 13.03 ± 1.63 ms
ΔΔQTcF, mean ± SE ([1]; moxifloxacin 400 mg single dose minus placebo, 12 h): 7.79 ± 1.69 ms
ΔΔQTcF, mean ± SE ([1]; moxifloxacin 400 mg single dose minus placebo, 24 h): 6.53 ± 2.10 ms
lower limit of the 90%CI for ΔΔQTcF ([1]; moxifloxacin 400 mg, at several times): > 5 millisecond
Alanine aminotransferase increased (healthy subjects; moxifloxacin 400 mg (n = 36)): 0 n (%)
Any adverse event (healthy subjects; moxifloxacin 400 mg (n = 36)): 12 (33) n (%)
Blood creatine phosphokinase increased (healthy subjects; moxifloxacin 400 mg (n = 36)): 1 (3) n (%)
Dermatitis contact (healthy subjects; moxifloxacin 400 mg (n = 36)): 2 (6) n (%)
Headache (healthy subjects; moxifloxacin 400 mg (n = 36)): 2 (6) n (%)
Nausea (healthy subjects; moxifloxacin 400 mg (n = 36)): 2 (6) n (%)
Dermatitis contact (healthy subjects; moxifloxacin 400 mg (n = 36), listed as moxifloxacin): 2 n (%)
time of first peak of placebo-adjusted QTcF change from baseline (QTc in healthy subjects): 4 h
time of second increase in QTc (QTc in healthy subjects): 8 h

SMILES: C[C@@H]1CCO[C@H]2Cn3cc(C(=O)NCc4ccc(F)cc4F)c(=O)c(O)c3C(=O)N12 [dolutegravir]
effect on cardiac repolarization (cardiac repolarization): do not affect cardiac repolarization
